This is a sample that favours compounds with a hit; in the whole collection about 3% have one here.
M4 antag = blocks acetylcholine activation of human M4 receptor; P08173; CHO-hM4 cells, ACh EC80, Fluo-8 calcium fluorescence; inhibition, % at 3 µM; 360,000 tested, 0.73% active; AID 624125;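 active = inhibition above its plate's cutoff, the mean inhibition of sample wells plus 3 SD, cut at about 27% in these data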;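 note: 0% = acetylcholine EC80 with DMSO and 100% = DMSO without agonist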
Target sequence (P08173 whole entry, looked up): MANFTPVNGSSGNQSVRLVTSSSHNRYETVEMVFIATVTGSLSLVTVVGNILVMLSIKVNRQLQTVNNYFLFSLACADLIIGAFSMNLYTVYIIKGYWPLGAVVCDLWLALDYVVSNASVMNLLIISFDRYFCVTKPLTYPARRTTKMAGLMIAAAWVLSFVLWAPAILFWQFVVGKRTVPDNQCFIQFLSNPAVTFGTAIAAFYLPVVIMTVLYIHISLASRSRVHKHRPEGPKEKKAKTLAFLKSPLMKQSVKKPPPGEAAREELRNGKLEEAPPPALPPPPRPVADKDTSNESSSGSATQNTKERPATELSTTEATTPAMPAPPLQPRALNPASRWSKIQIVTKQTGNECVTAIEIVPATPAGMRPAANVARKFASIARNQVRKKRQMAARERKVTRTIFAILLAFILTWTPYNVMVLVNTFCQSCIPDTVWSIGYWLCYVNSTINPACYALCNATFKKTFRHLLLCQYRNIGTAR
M4 ag = CHRM4 agonism in calcium assay; P08173; CHO-K1 hM4/Gqi5, Fluo-8 calcium fluorescence; vehicle 0%, full acetylcholine response 100%; activation, % at 3 µM; 360,000 tested, 0.14% active; AID 624127;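 active = activation above the run mean over all test wells plus 3 SD, cut at about 32% in these data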;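 note: peak over basal fluorescence ratio per well then scaled between controls; 0% = DMSO wells and 100% = acetylcholine at EC100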
CHRM4 PAM = positive allosteric modulators of human muscarinic M4 receptor | 360,000 tested, 0.4% active | CHO-K1 hM4/Gqi5, Fluo-8 calcium fluorescence, ACh EC20; 0% = ACh EC20, 100% = maximal ACh | activation, % at 3 µM | P08173;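 active = activation above its plate's cutoff, the mean activation of sample wells plus 3 SD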
TAAR1 agonist = human TAAR1 agonism; Q96RJ0; AID 624467; 360,000 tested, 0.99% active; activation, % at 3 µM; CHO RD-HGA16 TAAR1, Fluo-8 calcium fluorescence; vehicle wells 0%, saturating PEA agonist 100%;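 active = activation above the mean activation of all test compounds in the run plus 3 SD, cut at about 38% in these data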
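System: CHO-derived RD-HGA16 cells with stable Gα16 and human TAAR1 / Times: 17-24 h plating, Fluo-8 75 min 37 °C, 30 min RT / Technique: calcium-sensitive Fluo-8 signal, excitation 470-495, emission 515-575 nm / Measure: % activation relative to PEA EC100 response / Benchmarks: DMSO and PEA EC100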
TAAR1 antag = human TAAR1 antagonism. Q96RJ0. CHO RD-HGA16 TAAR1, Fluo-8 calcium fluorescence, antagonist. 360,000 tested, 1.5% active. AID 624466. inhibition, % at 3 µM;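 active = inhibition above a per-plate cutoff, the mean inhibition of test compounds on that plate plus 3 SD, cut at about 49% in these data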;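 note: 0% = DMSO plus EC80 beta-PEA response and 100% = DMSO alone without agonist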
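Material: CHO RD-HGA16 cells bearing hTAAR1; compound dosing: one-point dosing, 3 µM nominal final; schedule: dye loading 75 min at 37 °C, then 30 min room temperature; measured by: calcium fluorescence with Fluo-8; control set: vehicle and agonist controls; replication: n of 1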
TAAR1 nonsel count = counter-screen for TAAR1 antagonists: nonselective antagonists; shares compounds with TAAR1 antag; counterscreen cell line, calcium fluorescence, antagonist mode; inhibition, % at 3 µM; 2,400 tested, 77% active; in the data active = inhibition above about 22%;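 note: CHO-Ga16 host cells stimulated with ATP at an EC80 level; 0% = agonist EC80 plus vehicle and 100% = vehicle without agonist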
TAAR1 antag conf = human TAAR1 antagonism, confirmed; shares compounds with TAAR1 antag; TAAR1-expressing cells, fluorescence antagonist read-out; inhibition, % at 3 µM; 2,400 tested, 40% active; AID 651785; in the data active = inhibition above about 49%;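 note: CHO-Ga16 host cells challenged with agonist PEA near its EC80; 0% = agonist at EC80 plus vehicle and 100% = vehicle with no agonist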
Ga16 nonsel ag = nonselective Ga16 agonist in TAAR1 antagonist counter-screen; AID 651953; activation, % at 3 µM; 2,400 tested, 18% active; shares compounds with TAAR1 antag; Ga16-expressing cells, calcium fluorescence, agonist counterscreen; in the data active = activation above about 12%;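 note: 0% = vehicle wells and 100% = saturating stimulus response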
TAAR1 ag counter = activates human TAAR1 in antagonist counter-screen; shares compounds with TAAR1 antag; hTAAR1 cell line, fluorescence activation, agonist mode; activation, % at 3 µM; 2,400 tested, 2% active; AID 651955; in the data active = activation above about 37%;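 note: CHO cells stably expressing TAAR1 with calcium dye readout; 0% = DMSO vehicle and 100% = full agonist response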
* hit, by the source's call.

What do the screens show for `Cc1cccc(C)c1-n1nnnc1-c1nc2cc3ccccc3cc2[nH]c1=O`?
M4 antag: 16; M4 ag: 5; CHRM4 PAM: 6; TAAR1 agonist: 4; TAAR1 antag: 12

How did Cc1ccc(C(=O)NNC(=O)c2ccco2)cc1 do in these assays?
M4 antag: -10; M4 ag: 0; CHRM4 PAM: 7; TAAR1 agonist: 7; TAAR1 antag: -15

How did CC[N+](CC)(CC)CCOc1cccc(OCC[N+](CC)(CC)CC)c1OCC[N+](CC)(CC)CC do in these assays?
M4 antag: -4; M4 ag: 1; CHRM4 PAM: 1

What do the screens show for `CC(=O)c1ccc(NC(=O)N2CCCC(C(=O)c3ccc4c(c3)OCO4)C2)cc1` (stereo unspecified)?
M4 antag: -4; M4 ag: 14; CHRM4 PAM: -7; TAAR1 agonist: 10; TAAR1 antag: 49*; TAAR1 nonsel count: 22*; TAAR1 antag conf: 35; Ga16 nonsel ag: 11; TAAR1 ag counter: 11

What do the screens show for `O=C(NCc1cccc(Br)c1)c1cc(-c2ccccc2)nn1CC1CC(c2cccnc2)=NO1` (stereo unspecified)?
M4 antag: -10; M4 ag: 14; CHRM4 PAM: -9; TAAR1 agonist: 16; TAAR1 antag: 56*; TAAR1 nonsel count: 21*; TAAR1 antag conf: 29; Ga16 nonsel ag: 4; TAAR1 ag counter: 1

How did O=S1c2ccccc2Oc2ccccc21 do in these assays?
M4 antag: -3; M4 ag: 0; CHRM4 PAM: 3; TAAR1 agonist: 0; TAAR1 antag: 5

Results for CCCCS(=O)(=O)N1CCCc2nc(C)c(C)cc21 ?
TAAR1 agonist: 6; TAAR1 antag: -25

Results for COc1cccc(-c2nn(-c3ccccc3)cc2C(=O)Nc2nccs2)c1 ?
M4 antag: 7; M4 ag: 7; CHRM4 PAM: -12; TAAR1 agonist: 8; TAAR1 antag: 65*; TAAR1 nonsel count: 20; TAAR1 antag conf: 49*; Ga16 nonsel ag: 4; TAAR1 ag counter: 4

How did Cc1ccc(Nc2nc(N)nc(N)c2N=O)cc1C do in these assays?
M4 antag: -13; M4 ag: 3; CHRM4 PAM: 5

How did C=CCn1c(=NC(=O)c2cccc(N3C(=O)CCC3=O)c2)sc2cccc(OC)c21 do in these assays?
M4 antag: 8; M4 ag: 12; CHRM4 PAM: -33; TAAR1 agonist: 18; TAAR1 antag: 74*; TAAR1 nonsel count: 27*; TAAR1 antag conf: 52*; Ga16 nonsel ag: 11; TAAR1 ag counter: 10

Results for O=S1(=O)CCSC[C@@H](CNCc2ccco2)N1 ?
TAAR1 agonist: 1; TAAR1 antag: 0

How did COc1cccc(-c2nn(-c3ccc(C)cc3)cc2C(=O)N(C)CC(=O)Nc2cccc(F)c2)c1 do in these assays?
M4 antag: 16; M4 ag: 15; CHRM4 PAM: -6; TAAR1 agonist: 4; TAAR1 antag: 61*; TAAR1 nonsel count: 29*; TAAR1 antag conf: 33; Ga16 nonsel ag: 4; TAAR1 ag counter: 6

How did Cc1ccc(S(=O)(=O)N2CCCc3nc(-c4ccc(F)cc4)ccc32)cc1 do in these assays?
TAAR1 agonist: 1; TAAR1 antag: -38

What do the screens show for `NC(=O)C1CC2(C1)CC(C(N)=O)C2` (stereo unspecified)?
M4 antag: -9; M4 ag: 0; CHRM4 PAM: 3; TAAR1 agonist: 2; TAAR1 antag: -22

Screening results from PubChem BioAssay.
